Assays:
[1] = Inhibition of human Pgp overexpressed in […]-MDR1 cells assessed as inhibition of R123 efflux after 60 mins; assay type: cell-based, MDCK-II; settings: 1 h
[2] = Ratio of drug level in brain to blood in Mdr1a/b(-/-)/Bcrp1(-/-) mouse; assay type: ADME, tissue-based
Outline: (§1)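 Female FVB wild-type and Mdr1a/b(−/−)Bcrp1(−/−) mice (n=3 each), isoflurane-anaesthetised. [18F] tracer given via tail vein (6±1 MBq), 60 min dynamic microPET. Brain SUV at 50-60 min divided by whole-blood SUV; blood taken retro-orbitally at scan end and gamma-counted. Groups compared by 2-tailed t-test.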

Brain [3] = experiment: Drug uptake in Sprague-Dawley rat brain at 33 +/- 3 MBq, iv administered 60 mins before 5 mg/kg, iv elacridar injection measured after 25 mins; assay type: ADME, organism-based; set-up: dose 5 mg/kg, route intravenous; settings: in vivo
Outline: (§2)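 Isoflurane-anaesthetised female Sprague Dawley rats (n=3, warmed about 38°C), femoral catheters. [18F] tracer given i.v. (33±3 MBq), followed by a dynamic 150 min microPET scan. […] Whole brain or humerus outlined on summation images; time-activity curves given as SUV (mean±SD).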

Plasma [4] = experiment: Drug concentration in Sprague-Dawley rat plasma assessed as radiometabolites at 74 +/- 23 MBq after 30 mins by SPE assay relative to total plasma concentration; assay type: ADME, cell-free; settings: 0.5 h
Outline: (§3)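 Female Sprague Dawley rats (n=3, isoflurane, no PET) given [18F] tracer i.v. (74±23 MBq). Blood drawn at 10, 20, 30 min and terminally at 40 min. Plasma centrifuged and run through SPE. Polar radiometabolites are counted as fractions 1+2 by gamma counter, as % of total plasma activity. At 40 min the MeOH fraction also went to reversed-phase HPLC.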

Plasma [5] = experiment: Drug concentration in Sprague-Dawley rat plasma assessed as radiometabolites at 74 +/- 23 MBq after 20 mins by SPE assay relative to total plasma concentration; assay type: ADME, cell-free
Outline: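 Female Sprague-Dawley rats (n=3) under isoflurane, given i.v. [18F]-tracer (74±23 MBq, 17.2±3.9 nmol or 37±10 μg/kg unlabelled) without PET imaging. Arterial blood was drawn at 10, 20 and 30 min, with a terminal sample at 40 min. Plasma was obtained by centrifugation (3000×g, 5 min) and run through solid-phase extraction. The plasma, H2O and MeOH fractions were gamma-counted. Polar radiometabolites (fractions 1+2) are given as % of total plasma activity.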

[6] = Drug uptake in Sprague-Dawley rat humerus after 140 mins in presence of 5 mg/kg elacridar; assay type: ADME, organism-based; set-up: dose 5 mg/kg; settings: in vivo; outline: as §2
Plasma [7] = experiment: Drug concentration in Sprague-Dawley rat plasma assessed as radiometabolites at 74 +/- 23 MBq after 40 mins by SPE assay relative to total plasma concentration; assay type: ADME, cell-free; outline: as §3
[8] = Ratio of drug level in brain to blood in wild-type mouse; assay type: ADME, tissue-based; outline: as §1
Brain [9] = experiment: Drug uptake in Sprague-Dawley rat brain at 33 +/- 3 MBq, iv administered 60 mins before 5 mg/kg, iv elacridar injection measured after 0.9 to 1.3 mins; assay type: ADME, organism-based; set-up: dose 5 mg/kg, route intravenous; settings: in vivo; outline: as §2
Brain [10] = experiment: Drug uptake in Sprague-Dawley rat brain after 40 mins by reversed-phase HPLC; assay type: ADME, tissue-based; settings: in vivo
Outline: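 Same rat group (n=3) injected i.v. with [18F] tracer and sacrificed at 40 min. Brain washed with ice-cold H2O, homogenized in 0.9% NaCl and extracted with CH3CN. Supernatant diluted 1:1 with 0.1% TFA and analysed by reversed-phase HPLC with UV 257 nm and radioactivity detection. Value is unchanged tracer as % of total brain radioactivity.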

[11] = Drug uptake in Sprague-Dawley rat humerus after 1.8 mins in presence of 5 mg/kg elacridar; assay type: ADME, organism-based; set-up: dose 5 mg/kg; settings: in vivo, 0.03 h; outline: as §2
Plasma [12] = experiment: Drug concentration in Sprague-Dawley rat plasma assessed as radiometabolites at 74 +/- 23 MBq after 10 mins by SPE assay relative to total plasma concentration; assay type: ADME, cell-free; outline: as §3
Brain [13] = experiment: Drug uptake in Sprague-Dawley rat brain at 33 +/- 3 MBq, iv administered 60 mins before 5 mg/kg, iv elacridar injection measured after 140 mins; assay type: ADME, organism-based; set-up: dose 5 mg/kg, route intravenous; settings: in vivo; outline: as §2
MDCK-II = settings: Homo sapiens, 3.7 uM

**Q.** With `COc1cc2c(cc1OC)CN(CCc1ccc(NC(=O)c3cc(F)cc4c(=O)c5cccc(OC)c5[nH]c34)cc1)CC2` as the molecule, how does the IC50 [1] read?
**A.** 600 nM

**Q.** Which results are given for `COc1cc2c(cc1OC)CN(CCc1ccc(NC(=O)c3ccc([18F])c4c(=O)c5cccc(OC)c5[nH]c34)cc1)CC2`?
**A.** Kp [2]: 11.6; SUV (Brain [3]): 0.14; Cp (Plasma [4]): 12%; Cp (Plasma [5]): 6%; SUV [6]: 4.59; Cp (Plasma [7]): 13%; Kp [8]: 1.5; SUV (Brain [9]): 0.46; Drug uptake (Brain [10]): 93%; SUV [11]: 1.42; Cp (Plasma [12]): 6%; SUV (Brain [13]): 1.14

**Q.** With `COc1cc2c(cc1OC)CN(CCc1ccc(NC(=O)c3ccc(F)c4c(=O)c5cccc(OC)c5[nH]c34)cc1)CC2` as the molecule, how does the IC50 [1] read?
**A.** 1700 nM

**Q.** Which IC50 [1] does the source give for `COc1cc2c(cc1OC)CN(CCc1ccc(NC(=O)c3cc(Cl)cc4c(=O)c5cccc(OC)c5[nH]c34)cc1)CC2` here?
**A.** 1400 nM

**Q.** With `COc1cc2c(cc1OC)CN(CCc1ccc(NC(=O)c3ccc(Cl)c4c(=O)c5cccc(OC)c5[nH]c34)cc1)CC2` as the molecule, how does the IC50 [1] read?
**A.** 3800 nM

**Q.** Which IC50 [1] does the source give for `COc1cc2c(cc1OC)CN(CCc1ccc(NC(=O)c3ccc([N+](=O)[O-])c4c(=O)c5cccc(OC)c5[nH]c34)cc1)CC2` here?
**A.** 1600 nM

**Q.** For `COc1cc2c(cc1OC)CN(CCc1ccc(NC(=O)c3cccc4c(=O)c5cccc(OC)c5[nH]c34)cc1)CC2`, which inhibition (MDCK-II) is on record?
**A.** 100%
